pPAFAH inh – pPAFAH (human) enzyme inhibition | 330,000 compounds, 1.5% hits | Q13093 | recombinant pPAFAH, FP-rhodamine probe fluorescence polarization | AID 463082 | inhibition, % at 3.39 µM;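 active = inhibition above the mean inhibition across the screen plus 3 SD, cut at about 25% in these data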;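 note: inhibitors block binding of the rhodamine activity-based probe so polarization drops; 0% = enzyme with DMSO and 100% = wells lacking pPAFAH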
Target sequence (Q13093 whole entry, looked up): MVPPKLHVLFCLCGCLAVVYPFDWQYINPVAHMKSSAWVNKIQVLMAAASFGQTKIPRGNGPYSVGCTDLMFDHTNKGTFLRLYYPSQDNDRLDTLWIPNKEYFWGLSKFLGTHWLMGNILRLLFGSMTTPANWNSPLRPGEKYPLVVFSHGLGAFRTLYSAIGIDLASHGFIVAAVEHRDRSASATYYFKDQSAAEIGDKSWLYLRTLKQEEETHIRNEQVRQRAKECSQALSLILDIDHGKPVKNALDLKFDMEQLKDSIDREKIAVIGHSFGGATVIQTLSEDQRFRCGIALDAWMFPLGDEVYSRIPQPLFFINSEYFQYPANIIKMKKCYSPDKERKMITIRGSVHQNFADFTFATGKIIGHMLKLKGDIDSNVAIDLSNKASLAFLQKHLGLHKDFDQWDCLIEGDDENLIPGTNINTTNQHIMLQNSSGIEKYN
PAFAH1B3 inh – PAFAH1B3 (human) inhibition; Q15102; recombinant PAFAH1B3, FP-rhodamine probe, fluorescence polarization; inhibition, % at 3.39 µM; 340,000 compounds, 0.28% hits;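 active = inhibition above the screen-wide average of all tested compounds plus 3 SD, cut at about 25% in these data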;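 note: 0% = enzyme with DMSO only and 100% = wells lacking PAFAH1B3 protein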
Target sequence (Q15102 whole entry, looked up): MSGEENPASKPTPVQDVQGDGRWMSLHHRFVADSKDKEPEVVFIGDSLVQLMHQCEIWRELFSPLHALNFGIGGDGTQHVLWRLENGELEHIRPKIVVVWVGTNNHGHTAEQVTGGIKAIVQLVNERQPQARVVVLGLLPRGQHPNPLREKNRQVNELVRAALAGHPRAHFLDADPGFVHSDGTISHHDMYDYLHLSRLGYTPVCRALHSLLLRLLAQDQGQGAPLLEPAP
HTRA1 inh – inhibitors of human serine peptidase HTRA1 | Q92743 | recombinant HTRA1, FP-rhodamine activity-based probe, fluorescence polarization | inhibition, % at 5.96 µM | 340,000 compounds, 0.5% hits; in the data active = inhibition above about 36%;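 note: 0% = enzyme with DMSO and 100% = wells lacking enzyme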
PAFAH2 FP inh – PAFAH2 (human) inhibition | Q99487 | recombinant PAFAH2, FP-rhodamine activity probe, fluorescence polarization | inhibition, % at 3.39 µM | 340,000 compounds, 0.99% hits;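 active = inhibition above the mean over all tested compounds plus 3 SD, cut at about 30% in these data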;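 note: inhibitors block probe labeling of enzyme so polarization drops; 0% = enzyme with DMSO and 100% = wells lacking PAFAH2 protein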
mABHD4 FP – ABHD4 (mouse) inhibition, primary FP screen; inhibition, % at 8.92 µM; Q8VD66; 370,000 compounds, 0.54% hits; purified mABHD4, FP-Rh probe fluorescence polarization; AID 720543;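 active = inhibition exceeding the mean over every tested compound plus 3 SD, cut at about 30% in these data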;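 note: 0% = plate median of compound wells and 100% = S159A mutant with DMSO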
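Test system: mouse ABHD4 enzyme, wild type. Reagent: FP-Rh fluorescent activity-based probe, added after compound pre-incubation. Timing: pre-incubation 45 min, probe exposure 60 min, at 25 °C. Technique: FP readout, ex 525 nm / em 598 nm. Benchmarks: high control S159A mutant with DMSO, low control median of compound wells.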
PAFAH1B2 FP inh – inhibitors of human PAFAH1B2; P68402; recombinant PAFAH1B2, FP-rhodamine activity probe, fluorescence polarization; inhibition, % at 3.39 µM; 340,000 compounds, 1.2% hits; AID 492953;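 active = inhibition above the mean of all tested compounds plus 3 SD, cut at about 24% in these data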;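 note: 0% = enzyme with DMSO and 100% = wells lacking PAFAH1B2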
PAFAH2 FP conf – PAFAH2 (human) inhibition, confirmed. 2,300 compounds, 65% hits. shares compounds with PAFAH2 FP inh. inhibition, % at 3.39 µM. recombinant PAFAH2, FP-rhodamine activity probe, fluorescence polarization;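 active = mean inhibition over three repeats above a set limit taken from the earlier primary screen, cut at about 30% in these data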;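 note: inhibitor blocks binding of rhodamine activity probe so polarization falls; 0% = enzyme with DMSO and 100% = wells lacking PAFAH2 protein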
Starred values were filed as active, the others as inactive; . = not tested or not shown. Most compounds without a hit are left out; they make up all but 2.8% or so of the library.

SMILES | pPAFAH inh | PAFAH1B3 inh | HTRA1 inh | PAFAH2 FP inh | mABHD4 FP | PAFAH1B2 FP inh | PAFAH2 FP conf
Cc1ccc(C(=O)OCC(=O)Nc2ccc3c(c2)OCO3)o1 | 6 | 8 | -5 | 62* | 3 | 4 | 60*
COc1ccc(OC)c(NC(=O)C2C(C(=O)O)C3(Cl)C(Cl)=C(Cl)C2(Cl)C3(Cl)Cl)c1 (stereo unspecified) | -1 | 3 | 1 | 51* | 15 | 6 | 40*
CCC(=O)Nc1cc(C(=O)OCC(=O)c2ccc(Cl)cc2Cl)ccc1C | 4 | 11 | -2 | 17 | -2 | 7 | .
CCOc1ccc(NC(=O)COC(=O)c2ccc3c(c2)OCO3)cc1 | 5 | -6 | 1 | 64* | 2 | 2 | 62*
CCN(Cc1cn(Cc2ccccc2)nn1)S(=O)(=O)c1ccc(N2CCCC2)cc1Br | . | . | . | . | 0 | . | .
O[C@H](COc1ccc(Cl)cc1)CN1CCC(C(O)(c2ccccc2)c2ccccc2)CC1 | . | . | . | . | 6 | . | .
O=C(COC(=O)/C=C/c1cccc(F)c1)NC1CCCC1 | 9 | 0 | 7 | 73* | -2 | -3 | 67*
Oc1ccc(/C=N/N=C/c2ccc(O)c(O)c2)cc1O | 9 | -3 | 31 | 54* | 26 | 0 | 14
Cc1cccc(C)c1NC(=O)COC(=O)c1ccc(N2CCCC2)c([N+](=O)[O-])c1 | 13 | -3 | 2 | 63* | -3 | -1 | 59*
COc1cccc(/C=C2\SC(=S)N(C(Cc3ccccc3)C(=O)O)C2=O)c1 (stereo unspecified) | 3 | 0 | -37 | 33* | -7 | 5 | 16
COc1ccc(-c2nc3ccccc3s2)cc1NC(C)=O | 1 | 19 | -5 | 41* | 3 | 1 | 3
CC(NC(=O)COC(=O)c1ccccc1F)C1CC2CCC1C2 (stereo unspecified) | 5 | 11 | 0 | 76* | 1 | 19 | 63*
CCCCCOC(=O)c1ccc(OC(=O)c2cncc(Br)c2)cc1 | 7 | 3 | -3 | 8 | -6 | 6 | .
COC(=O)C1CN(Cc2cn(Cc3ccc(Cl)cc3)nn2)CCS(=O)(=O)N1Cc1ccc(OC)cc1 (stereo unspecified) | . | . | . | . | 2 | . | .
O=C(COC(=O)c1ccc(O)cc1)Nc1ccc2c(c1)OCCO2 | 16 | 5 | 7 | 78* | -3 | -5 | 69*
CCCCNC(=O)COC(=O)c1ccc(C)c(NC(=O)c2ccco2)c1 | 4 | 1 | -7 | 50* | 1 | -2 | 45*
O=C(CSc1nc2ccccc2nc1N1CCCC1)N1CCN(c2cccc(C(F)(F)F)c2)CC1 | . | . | . | . | 10 | . | .
Nc1ncc(Br)cc1S(=O)(=O)NCCC(=O)Nc1cccc(Cl)c1 | -4 | 3 | -23 | 1 | -8 | 4 | .
C=CCn1c(Cc2cccs2)nnc1SCC(=O)Nc1ccc2c(c1)OCO2 | . | . | . | . | 1 | . | .
COC(=O)[C@]12C[C@H](CC(=O)N3CCN(C(=O)c4ccco4)CC3)C(=O)N(Cc3ccc(Cl)cc3Cl)C1=C[C@H](C(C)(C)C)O[C@@H]2C | . | . | . | . | -22 | . | .
COc1ccccc1NC(=O)c1cc(S(=O)(=O)N2CCC3(CC2)OCCO3)ccc1F | 1 | 6 | -5 | 5 | . | 10 | .
COc1ccc(-c2cc(=O)oc3cc(OC(=O)C4CCCCC4)ccc23)cc1 | -2 | -12 | -18 | -10 | -6 | 1 | .
Cc1csc(Sc2ccc(C(=O)OCC(=O)Nc3ccc(F)cc3[N+](=O)[O-])cc2[N+](=O)[O-])n1 | 5 | 6 | -1 | 34* | 0 | 0 | 18
O=C(Nc1cccc(C(F)(F)F)c1)OC1CCC12CCC(c1ccccc1)CC2 (stereo unspecified) | . | . | . | . | -23 | . | .
CCC[C@@H](/C=C/C(=O)OC(C)(C)C)Sc1ccc(OC)cc1 | . | . | . | . | 2 | . | .
SMILES | pPAFAH inh | PAFAH1B3 inh | HTRA1 inh | PAFAH2 FP inh | mABHD4 FP | PAFAH1B2 FP inh | PAFAH2 FP conf
CCc1nc2ccc(C(=O)N3CCN(c4ccccc4)CC3)cc2nc1CC | 7 | 1 | -1 | 2 | 1 | 4 | .
O=C(c1cc(-c2ccccc2)on1)N1CCCc2ccccc21 | 3 | -1 | -15 | 1 | 1 | 3 | .
Cc1cccc(NC(=O)CSc2nc(C3CC3)nc3ccccc23)c1 | 3 | -2 | -6 | -12 | -14 | 5 | .
CC1(C)C(=O)OC(c2cccn2-c2ccc([N+](=O)[O-])cc2)C(C)(C)C1=O (stereo unspecified) | 2 | 9 | -1 | 0 | -2 | 10 | .
CN(Cc1nccs1)C(=O)C1CCC(=O)N(CCCc2ccccc2)C1 (stereo unspecified) | . | 5 | 1 | 31* | 0 | -1 | 20
COc1ccc(-c2nc3ccc(C)cc3c(=O)o2)cc1OC | 4 | -2 | -8 | 43* | 6 | -5 | 42*
O=C(COC(=O)c1ccc(O)cc1)Nc1ccccc1 | 17 | 8 | -1 | 92* | -6 | -3 | 80*
C=CCSC1=N/C(=C\c2cc(OC)c3c(c2)OCO3)C(=O)S1 | 4 | 7 | 14 | 42* | 14 | -1 | 43*
C[C@H]1[C@@H](NC(=O)c2cccc(C(F)(F)F)c2)CC[C@@]23CCCN2C(=O)CCC[C@@H]13 | . | . | . | . | 7 | . | .
COc1ccccc1CNC(=O)COC(=O)/C=C/c1ccc2c(c1)OCO2 | 3 | -1 | 3 | 39* | 4 | 2 | 43*
COc1ccc(S[C@]2(C(=O)N3CCN(c4ncccn4)CC3)CC(=O)N(C(=O)/C=C/c3ccccc3)[C@@H]2c2ccc(OC)cc2)cc1 | . | . | . | . | -5 | . | .
Nc1nnc(CC(=O)N/N=C/c2ccc(-c3ccc(Cl)cc3Cl)o2)s1 | 15 | -13 | -22 | 50* | -2 | -1 | 31*
Cn1nnnc1SCC1=C(C(=O)O)N2C(=O)C(NC(=O)C3CC3c3ccccc3)C2SC1 (stereo unspecified) | 1 | -3 | -4 | 44* | 0 | 7 | 6
c1nc2nc3c(c(N4CCCC4)n2n1)CCCC3 | . | . | . | . | 4 | . | .
N#CCC(=O)Nc1ccc(C(=O)OCC(=O)NCCCc2ccccc2)cc1 | 10 | 0 | -28 | 38* | -13 | 1 | 30*
O=C(Nc1ccccc1F)O[C@@H]1CC[C@@]23CCCN2C(=O)CCC[C@H]3C1 | . | . | . | . | 0 | . | .
O=C(CSc1nnc(-c2ccccc2)n1-c1ccc(Cl)cc1)c1ccc(F)cc1 | . | . | . | . | -1 | . | .
COc1ccc(/C=C/C(=O)OCC(=O)NC2CCCC(C)C2C)cc1 (stereo unspecified) | 9 | -3 | -2 | 82* | 1 | 7 | 79*
CC(=O)Nc1ccc(C(=O)OCC(=O)NCc2cccs2)cc1 | 1 | 1 | -1 | 72* | -5 | -6 | 38*
CC1CCCC(NC(=O)COC(=O)/C=C/c2ccc3c(c2)OCO3)C1C (stereo unspecified) | 4 | 1 | 8 | 82* | -5 | 4 | 75*
N#Cc1ccccc1Sc1ccccc1C(=O)OCC(=O)NC12CC3CC(CC(C3)C1)C2 | 3 | 2 | -43 | 50* | -16 | 3 | 47*
COC(=O)[C@]12C[C@H](CC(=O)N3CCN(C(=O)c4ccco4)CC3)C(=O)N(Cc3cccc4ccccc34)C1=C[C@H](C1CCCC1)O[C@@H]2C | . | . | . | . | -15 | . | .

High-throughput results (PubChem BioAssay)
